Columns and labels:
[1] = Bioavailability in rat; assay type: ADME, organism-based; details: in vivo
[2] = Area under curve (AUC) was determined after intravenous dosing at 10 mg/kg in rat; assay type: ADME, organism-based; design: dose 10 mg/kg, route intravenous; details: in vivo
How it was run: (§1)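 Male Sprague–Dawley rats (250–300 g), femoral artery and vein cannulated under light ether anesthesia; after recovery, 10 mg/kg given via femoral vein. Arterial blood sampled at 0, 1, 5, 15, 30, 60, 90, 120, 180, 240 min, collected into heparinized tubes, deproteinized with 2 volumes methanol, centrifuged; supernatant analyzed by HPLC (0.1% TFA/acetonitrile 81:19).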

[3] = Area under curve (AUC) was measured after oral dosing at 30 mg/kg in rat; assay type: ADME, organism-based; design: dose 30 mg/kg, route oral; details: in vivo
[4] = Steady state volume of distribution (Vdss) was determined after intravenous dosing at 10 mg/kg in rat; assay type: ADME, organism-based; design: dose 10 mg/kg, route intravenous; details: in vivo, read-out: Vdss; how it was run: as §1
[5] = Half life of compound was determined after intravenous dosing at 10 mg/kg in rat; assay type: ADME, organism-based; design: dose 10 mg/kg, route intravenous; details: in vivo; how it was run: as §1
[6] = Clearance value was determined after intravenous dosing at 10 mg/kg in rat; assay type: ADME, organism-based; design: dose 10 mg/kg, route intravenous; details: in vivo; how it was run: as §1
[7] = Maximal plasma concentration in rats after 30 mg/kg oral dose; assay type: ADME, organism-based; design: dose 30 mg/kg, route oral; details: rat
[8] = system: Rattus norvegicus; experiment: In vivo inhibition of thrombus formation in thromboplastin-induced deep vein thrombosis (DVT) rat model after iv bolus dosing at 1 mg/kg; assay type: functional
[9] = system: Rattus norvegicus; experiment: Ex vivo activated clotting time was measured in rat plasma at 1 mg/kg; assay type: functional
[10] = molecular target: Prothrombin (Homo sapiens, UniProt P00734); experiment: In vitro inhibition constant (Ki) against human thrombin
[11] = In vitro metabolic stability was determined using liver S9 fraction from dog at initial concentration of 20 uM; assay type: ADME, Canis lupus familiaris; details: read-out: Recovery
How it was run: (§2)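 Liver S9 (9000g supernatant of homogenate in Tris-acetate pH 7.4, KCl, EDTA) from rat, dog, monkey (pooled, n = 2) or human (n = 2); 20 µM final compound with NADPH generating system and S9 6.72 mg/mL in 100 mM phosphate pH 7.4, 37 °C. Samples methanol-deproteinized, HPLC; recovery after 30 min reported; no-NADPH control.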

[12] = In vitro metabolic stability was determined using liver S9 fraction from human at initial concentration of 20 uM; assay type: ADME; details: liver S9 fraction, read-out: Recovery; how it was run: as §2
[13] = In vitro metabolic stability was determined using liver S9 fraction from rat at initial concentration of 20 uM; assay type: ADME; details: read-out: Recovery; how it was run: as §2
[14] = In vitro metabolic stability was determined using liver S9 fraction from monkey at initial concentration of 20 uM; assay type: ADME, subcellular; details: simiiformes, read-out: Recovery; how it was run: as §2
[15] = species on record: Rattus norvegicus; experiment: Ex vivo concentration of inhibitor to double the activated clotting time was measured in rat plasma; assay type: functional
[16] = species on record: Rattus norvegicus; experiment: In vitro concentration of inhibitor to double the activated partial thromboplastin time was evaluated in rat; assay type: functional
[17] = species on record: Homo sapiens

Row | AUC [3] | Cmax [7] | Ki [10] | SMILES | bioavailability [1] | AUC [2] | Vd [4] | half-life [5] | clearance [6] | inhibition in vivo at 1 mg/kg [8] | ACT [9] | remaining at 20 µM [11] | remaining at 20 µM [12] | remaining at 20 µM [13] | remaining at 20 µM [14] | Concentration to double activated clotting time [15] | APTT [16] | APTT [17]
1 | 2000 ng·h/mL | 1300 ng/mL | 0.013 nM | N=C(N)c1ccc(CNC(=O)[C@@H]2CCCN2C(=O)[C@H](NCC(=O)O)C(c2ccccc2)c2ccccc2)cc1 | – | – | – | – | – | – | – | 95% | 97% | 87% | 80% | – | – | –
2 | 3430 ng·h/mL | 2400 ng/mL | 0.008 nM | N=C(N)c1ccc(CNC(=O)[C@@H]2CCCN2C(=O)[C@H](NS(N)(=O)=O)C(c2ccccc2)c2ccccc2)cc1F | – | – | – | – | – | – | – | – | – | – | – | – | – | –
3 | – | 4600 ng/mL | 0.17 nM | COC(=O)N[C@@H](C(=O)N1CCC[C@H]1C(=O)NCc1cc(C(=N)N)cs1)C(c1ccccc1)c1ccccc1 | – | – | – | – | – | – | – | – | – | – | – | – | – | –
4 | 1420 ng·h/mL | 1300 ng/mL | 0.005 nM | CS(=O)(=O)N[C@@H](C(=O)N1CCC[C@H]1C(=O)NCc1ccc(C(=N)N)s1)C(c1ccccc1)c1ccccc1.N=C(N)c1ccccc1 | – | – | – | – | – | – | – | – | – | – | – | – | – | –
5 | – | 500 ng/mL | 0.16 nM | N=C(N)c1cc(CNC(=O)[C@@H]2CCCN2C(=O)[C@H](NS(N)(=O)=O)C(c2ccccc2)c2ccccc2)cs1 | – | – | – | – | – | – | – | – | – | – | – | – | – | –
6 | – | 2000 ng/mL | 0.02 nM | N=C(N)c1csc(CNC(=O)[C@@H]2CCCN2C(=O)[C@H](NS(N)(=O)=O)C(c2ccccc2)c2ccccc2)c1 | – | – | – | – | – | – | – | – | – | – | – | – | – | –
7 | – | – | – | CC1CNc2c(cccc2S(=O)(=O)N[C@@H](CCCNC(=N)N)C(=O)N2CC[C@@H](C)C[C@@H]2C(=O)O)C1 (stereo not given in full) [ARGATROBAN] | – | – | – | – | – | 82% | 1.9 | – | – | – | – | 1.97 µM | 2.5 µM | 0.57 µM
8 | 4100 ng·h/mL | 1600 ng/mL | – | N=C(N)c1ccc(CNC(=O)[C@@H]2CCCN2C(=O)[C@H](NS(N)(=O)=O)C(c2ccccc2)c2ccccc2)cn1 | – | – | – | – | – | – | – | – | – | – | – | – | – | –
9 | 1480 ng·h/mL | 1100 ng/mL | 0.01 nM | N=C(N)c1ccc(CNC(=O)[C@@H]2CCCN2C(=O)[C@H](NS(N)(=O)=O)C(c2ccccc2)c2ccccc2)c(F)c1 | – | – | – | – | – | – | – | – | – | – | – | – | – | –
10 | 4380 ng·h/mL | 2800 ng/mL | – | CS(=O)(=O)N[C@@H](C(=O)N1CCC[C@H]1C(=O)NCc1ccc(C(=N)N)cc1)C(c1ccccc1)c1ccccc1 | – | – | – | – | – | – | – | – | – | – | – | – | – | –
11 | – | – | 0.01 nM | N=C(N)c1ccc(CNC(=O)[C@@H]2CCCN2C(=O)[C@H](NCCC(=O)O)C(c2ccccc2)c2ccccc2)s1 | – | – | – | – | – | – | – | – | – | – | – | – | – | –
12 | 18600 ng·h/mL | 7100 ng/mL | 1.4 nM | COC(=O)N[C@@H](C(=O)N1CCC[C@H]1C(=O)NCc1coc(C(=N)N)c1)C(c1ccccc1)c1ccccc1 | – | – | – | – | – | – | – | – | – | – | – | – | – | –

Row | SMILES | AUC [3] | Cmax [7] | Ki [10] | bioavailability [1] | AUC [2] | Vd [4] | half-life [5] | clearance [6] | inhibition in vivo at 1 mg/kg [8] | ACT [9] | remaining at 20 µM [11] | remaining at 20 µM [12] | remaining at 20 µM [13] | remaining at 20 µM [14] | Concentration to double activated clotting time [15] | APTT [16] | APTT [17]
13 | COC(=O)N[C@@H](C(=O)N1CCC[C@H]1C(=O)NCc1ccc(C(=N)N)nc1)C(c1ccccc1)c1ccccc1 | 26100 ng·h/mL | 14000 ng/mL | 0.017 nM | 11% | 80400 ng·h/mL | 0.139 L/kg | 81 min | 2.1 mL/min/kg | 100% | 6 | – | – | – | – | – | – | –
14 | N=C(N)c1ccc(CNC(=O)[C@@H]2CCCN2C(=O)[C@H](NS(N)(=O)=O)C(c2ccccc2)c2ccccc2)o1 | 2270 ng·h/mL | 1000 ng/mL | 0.43 nM | – | – | – | – | – | – | – | – | – | – | – | – | – | –
15 | COC(=O)N[C@@H](C(=O)N1CCC[C@H]1C(=O)NCc1ccc(C(=N)N)s1)C(c1ccccc1)c1ccccc1 | 7100 ng·h/mL | 4100 ng/mL | 0.015 nM | 8% | 31200 ng·h/mL | 0.152 L/kg | 53 min | 5.4 mL/min/kg | 93% | 5.2 | 91% | 38% | 60% | < 10% | 3.75 µM | 2.85 µM | 0.34 µM
16 | COC(=O)N[C@@H](C(=O)N1CCC[C@H]1C(=O)NCc1ccc(C(=N)N)cc1)C(c1ccccc1)c1ccccc1 | 9900 ng·h/mL | 4000 ng/mL | – | 6% | 56800 ng·h/mL | 0.174 L/kg | 69 min | 3 mL/min/kg | 100% | 6.8 | 65% | 86% | 80% | 39% | – | – | –
17 | CN(C(=O)C(NS(=O)(=O)c1ccc2ccccc2c1)c1ccc(C(=N)NN)cc1)C1CCCC1 (stereo not given) | – | – | 0.4 nM | – | – | – | – | – | – | – | – | – | – | – | – | – | –
18 | N=C(N)c1ccc(CNC(=O)[C@@H]2CCCN2C(=O)[C@H](NS(N)(=O)=O)C(c2ccccc2)c2ccccc2)cc1 | 4530 ng·h/mL | 2800 ng/mL | – | 8% | 19700 ng·h/mL | 0.297 L/kg | 45 min | 8.6 mL/min/kg | 100% | 11 | 93% | 92% | 90% | 87% | 1.23 µM | 1.24 µM | 0.14 µM
19 | COC(=O)N[C@@H](C(=O)N1CCC[C@H]1C(=O)NCc1csc(C(=N)N)c1)C(c1ccccc1)c1ccccc1 | – | 8600 ng/mL | 0.6 nM | 7% | 102000 ng·h/mL | 0.23 L/kg | 45 min | 1.7 mL/min/kg | 98% | 3.7 | 83% | 13% | 49% | < 10% | 6.86 µM | 5.2 µM | 0.37 µM
20 | N=C(N)c1ccc(CNC(=O)[C@@H]2CCCN2C(=O)[C@H](NS(N)(=O)=O)C(c2ccccc2)c2ccccc2)s1 | 4700 ng·h/mL | – | – | 11% | 14400 ng·h/mL | 0.31 L/kg | 34 min | 11.6 mL/min/kg | 100% | – | 96% | 86% | 84% | 81% | 2.09 µM | 1.5 µM | 0.19 µM

From ChEMBL document CHEMBL1144934, “Efficacious and orally bioavailable thrombin inhibitors based on a 2,5-thienylamidine at the P1 position: discovery of N-carboxymethyl-d-diphenylalanyl-l-prolyl[(5-amidino-2-thienyl)methyl]amide” (J Med Chem, 2003)
